MC4R antagonist = antagonists of human melanocortin 4 receptor (MC4R); P32245; MC4R-expressing cells, MTII-stimulated cAMP, LANCE TR-FRET; inhibition, % at 6.5 µM; 0.48% of 360,000 active; AID 540295;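 active means inhibition above its plate's cutoff, the mean of tested wells on that plate plus 3 SD, cut at about 29% in these data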;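 further: 0% = Melanotan II alone and 100% = Melanotan II plus saturating MCL0020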
Target sequence (P32245 whole entry, looked up): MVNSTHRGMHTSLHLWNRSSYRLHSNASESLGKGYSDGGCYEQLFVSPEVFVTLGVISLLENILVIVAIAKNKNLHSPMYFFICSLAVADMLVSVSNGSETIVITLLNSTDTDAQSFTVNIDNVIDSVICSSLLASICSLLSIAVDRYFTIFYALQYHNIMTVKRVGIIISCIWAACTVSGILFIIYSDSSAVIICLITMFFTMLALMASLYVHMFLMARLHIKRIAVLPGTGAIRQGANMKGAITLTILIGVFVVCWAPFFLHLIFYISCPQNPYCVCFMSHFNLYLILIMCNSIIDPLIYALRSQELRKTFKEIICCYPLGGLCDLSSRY
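material = U2OS cells stably expressing human melanocortin 4 receptor (MC4R) | also added = Melanotan II challenge | dosing = single nominal compound dose of 6.5 µM | detection = TR-FRET with Eu-cAMP and labeled anti-cAMP, 671 nm | replication = singlicate | timing = compound 30 min, challenge 1 h, detection 1 h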
MC4R ag barr = activates human MC4R beta-arrestin recruitment; 0.98% of 360,000 active; U2OS MC4R beta-arrestin complementation, luminescence; percent of melanotan II response, DMSO zero; AID 540308; activation, % at 8.9 µM;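 active means activation above a per-plate cutoff, the mean activation of sample wells on that plate plus 3 SD, cut at about 8% in these data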
F508del corr = CFTR F508del correction in bronchial cells. 0.36% of 350,000 active. activity (quench increase), % at 7.58 µM. CFBE cells, YFP halide quenching; stimulated with forskolin plus potentiator P3; % fluorescence drop versus neutral controls;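 active means mean added fluorescence quench of at least 8% versus neutral control, with both replicates also reaching 8%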;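 further: cells transiently co-express mutant CFTR-F508del with the halide-sensitive YFP; corrector assay measuring rescue of mutant channel to the surface after 24 h compound exposure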
SMARCA2 activ = SMARCA2 function activation, primary screen. MG213 cells, MMTV-luciferase reporter, dexamethasone, overnight. activation, % at 9.1 µM. 1% of 370,000 active. AID 652017; in the data active means activation above about 7.8%;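 further: 0% = vehicle wells and 100% = reference activator wells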
MC4R barr ag = human MC4R beta-arrestin agonism confirmation. shares compounds with MC4R ag barr. U2OS MC4R beta-arrestin recruitment, luminescence; scaled DMSO 0%, Melanotan II 100%. activation, % at 8.9 µM. 31% of 2,400 active. AID 602192;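 active means mean activation across replicates above the hit cutoff set in the earlier primary screen, cut at about 8% in these data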
MOR DOR agonist = activates mu-delta opioid heterodimer, MC4R agonist counter-screen; shares compounds with MC4R ag barr; U2OS PathHunter beta-arrestin, beta-gal luminescence; percent of deltorphin B response, DMSO zero; activation, % at 9.2 µM; 5.8% of 2,400 active;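 active means mean activation across replicates exceeds the hit threshold derived in the earlier primary screen, cut at about 18% in these data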;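 further: 100% = deltorphin B at 0.9 µM final and 0% = DMSO alone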
* marks the source's active call; other numbers are inactive results; x = not tested or not shown. Rows were chosen to be rich in hits. Some 2.1% of all compounds tested hit in one or more screens of this group.

SMILES	MC4R antagonist	MC4R ag barr	F508del corr	SMARCA2 activ	MC4R barr ag	MOR DOR agonist
COc1ccc2c(Cl)c(C(=O)N/N=C/c3ccc4c(c3)OCO4)sc2c1	-4.1	12.3*	x	-2.0	6.9	4.0
NS(=O)(=O)c1ccc(NC(=S)N2CCN(c3ccc(Cl)c(Cl)c3)CC2)cc1	-2.7	11.6*	x	-2.6	-2.6	3.0
COC(=O)c1ccccc1NC(=O)CSc1nnnn1C1CCCCC1	3.1	-0.7	x	-0.8	x	x
CC(C)=CCC/C(C)=C/C=N/NC(=O)c1ccc([N+](=O)[O-])cc1	-2.4	14.7*	x	-3.8	-1.8	8.0
O=C(Nc1ccccc1)N1C[C@@H]2[C@H](c3ccccc31)[C@H](CO)N2C(=O)c1ccccc1F	x	x	0.5	x	x	x
O=C(CCC1CCCN(Cc2ccc3c(c2)OCCO3)C1)NCc1ccc(F)c(F)c1 (configuration not stated)	-1.6	-2.0	-0.9	0.3	x	x
CC1(C)Oc2ccc3ccc(=O)oc3c2/C(=C/Nc2ccc(O)cc2)C1=O	24.1	11.0*	x	0.5	23.0*	5.0
COc1ccc2c(c1)c1nc3ccccc3nc1n2Cc1ccc(OC)c(OC)c1	7.3	11.3*	x	-1.7	0.6	2.9
C[C@H](CO)N1C[C@H](C)[C@H](CN(C)S(=O)(=O)c2ccccc2)Oc2ccc(NC(=O)Nc3ccccc3)cc2C1=O	x	x	-1.4	x	x	x
CO[C@H]1CN(C)C(=O)c2ccc(NC(=O)C3CCOCC3)cc2OC[C@H](C)N(C(C)=O)C[C@@H]1C	x	x	-2.0	x	x	x
CCC(=O)N1C[C@H](O)COC[C@H]2O[C@H](CC(=O)N3CCCCC3)CC[C@@H]21	x	x	-3.2	x	x	x
O=C(NCCN1CCN(S(=O)(=O)c2ccccc2)CC1)C(=O)Nc1ccc(F)cc1	5.6	-0.7	1.4	-1.4	x	x
CNC(=O)C[C@H]1CC[C@@H]2[C@H](COC[C@@H](O)CN2Cc2ccc(Cl)c(Cl)c2)O1	x	x	-1.9	x	x	x
CC(C)CCCCCCCCCCCCC(=O)NCC(=O)NC1C(C)OC(Nc2ncnc3nc[nH]c23)C(O)C1O (configuration not stated)	6.5	16.4*	-3.4	-5.7	10.9*	27.7*
Cc1ccc(NC(=O)/C(C#N)=C/c2ccc(Sc3nc(C)cc(C)n3)o2)cc1	18.1	22.9*	-2.7	-0.3	6.0	21.9*
O=C(c1ccccc1)N1CC(=O)N2[C@H](CO)[C@H](c3ccc(C#CCC4CCCC4)cc3)[C@@H]2C1	x	x	3.1	x	x	x
CCC(C(=O)Nc1nnc(-c2ccco2)s1)c1ccccc1 (configuration not stated)	14.9	10.5*	x	-0.3	2.5	5.6
CCCc1cc(=O)oc2cc(OCC(=O)NCCc3c[nH]c4ccccc34)ccc12	4.3	16.8*	2.1	0.0	13.6*	25.4*
C[C@H]1CN([C@@H](C)CO)C(=O)Cc2cc(NC(=O)Cn3cnnn3)ccc2O[C@@H]1CN(C)Cc1ccc(C(=O)O)cc1	x	x	-4.3	x	x	x
O=C(N/N=C1\CC(c2ccccc2)Oc2ccccc21)c1ccc(O)cc1 (configuration not stated)	8.5	-0.2	0.0	2.1	x	x
NC(Cc1ccc(Cl)cc1)c1csc(Nc2ccc(-c3ccccc3)nn2)n1 (configuration not stated)	10.5	14.6*	2.1	-4.7	33.3*	13.1
O=C(COC(=O)c1cccnc1Nc1ccccc1F)NCc1ccc2c(c1)OCO2	-0.5	10.5*	x	-0.4	2.5	1.8
O=C(Nc1ccc(F)cc1)Nc1ccc2ccccc2n1	-8.8	4.7	2.7	-0.7	x	x
CCNC(=O)[C@H]1[C@H](CO)[C@H]2Cn3c(ccc(-c4ccccc4)c3=O)[C@@H]1N2C(=O)c1ccccn1	x	x	1.9	x	x	x
C=CCC[C@H](Cc1ccc(F)cc1)C(=O)OC[C@@H](Cc1c[nH]c2ccccc12)NC(=O)[C@@H](CC=C)CC(=O)N[C@@H](CO)Cc1ccccc1	17.7	7.9	4.2	-2.2	x	x
COc1ccc(-c2nc(C#N)c(NCc3ccc(F)cc3)o2)cc1OC	-9.6	-2.2	x	-0.3	x	x
C[C@@H]1CN([C@@H](C)CO)C(=O)Cc2cc(NC(=O)Nc3ccc(C(F)(F)F)cc3)ccc2O[C@H]1CN(C)C(=O)Nc1cccc2ccccc12	x	x	-1.3	x	x	x
CCOC(=O)c1cc(-c2ccccc2)sc1NC(=O)CSc1nnc(N)s1	23.0	10.5*	2.5	2.2	3.5	7.4
O=C(CSc1nc(-c2ccccc2)cs1)Nc1nccs1	-4.8	19.2*	x	5.1	-0.2	8.9
c1ccc(-c2csc(Nc3nc(N4CCOCC4)nc(N4CCOCC4)n3)n2)cc1	20.9	14.1*	x	-0.7	11.1*	3.4

Source: PubChem
